# TROY NFkB inh: blocks TROY-dependent signaling in reporter cells; Q293 LMP1-TROYcd NF-kB luciferase reporter, 4 h; inhibition, % at 10 µM; hit rate 0.98% among 360,000; AID 1347056;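 active = compounds whose plate-normalised and pattern-corrected inhibition of the luciferase reporter signal at the single screening dose is 50% or more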
# LGR2 inh: inhibitors of bursicon-induced Drosophila LGR2 receptor cAMP signaling; AID 720647; HEK293 LGR2, CRE-luciferase, bursicon-stimulated, 4 h; inhibition, % at 9.99 µM; hit rate 0.35% among 380,000;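 active = drop in luminescence signal, shown as inhibition above about 50% in the replicate tests, limit read from the data, passing the limit was not always enough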;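 note: agonist challenge used bursicon conditioned medium at about half maximal strength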
# CaV13 ICDI inh: Primary screen for inhibitors of IQ motif and Ca2+-dependent inactivation inhibitor domain binding in CACNA1D, Förster resonance energy transfer in living cells, …. HEK cells, CFP/YFP FRET ICDI-IQ, plate reader, 10 min; percent FRET-ratio fall versus neutral wells. inhibition, % at 12.3 µM. hit rate 0.098% among 340,000. AID 743397;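 active = mean replicate inhibition of at least 30% and at least 1% of replicates passing that level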
# TWEAK-Fn14 inh: blocks TWEAK-Fn14 interaction in a reporter cell assay; hit rate 2% among 360,000; TWEAK-stimulated Fn14 reporter cells, luciferase luminescence, 8 h; inhibition, % at 10 µM; AID 1159606; in the data active = inhibition above about 50%
# Xi reactivation: activators of X-chromosome reactivation in mouse fibroblasts; XiGFP mouse fibroblasts, % GFP-positive cells imaging, 3 d; cells co-treated with 5-aza-dC sensitizer; scaled so ellipticine positive control = 100%; activation, % at 7.58 µM; hit rate 0.055% among 360,000; AID 743238;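 active = mean normalized replicate activation at least 10% and every replicate at or above 10%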
#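 Assay system: SV40-immortalized XiGFP fibroblast cells, line 68-5-11; buffer or medium: DMEM plus 5-aza-dC sensitizer; compound: one concentration, pinned; timing: compounds 3 days, fix/stain 15 min at room temperature; benchmarks: positive control ellipticine, 6 µM final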
# Hits are given with their value; . = inactive; ? = inconclusive; / = not tested or not shown; + = active, no number; ! = a repeat was not active. Rows were chosen to be rich in hits. Some 2% of all compounds tested hit in one or more screens of this group.
SMILES,TROY NFkB inh,LGR2 inh,CaV13 ICDI inh,TWEAK-Fn14 inh,Xi reactivation
C[C@@H]1CCCCO[C@@H](CN(C)S(C)(=O)=O)[C@H](C)CN([C@@H](C)CO)C(=O)c2cc(N(C)C)ccc2O1,/,.,/,/,.
Cc1ccc(S(=O)(=O)N2[C@@H](c3ccc(C(C)(C)C)cc3)C(C(=O)O)=CC[C@H]2c2cccc(Cl)c2)cc1,81,.,.,50,.
C[C@@H]1CN([C@@H](C)CO)C(=O)Cc2cc(NC(=O)C3CC3)ccc2O[C@H]1CN(C)C(=O)Nc1ccc(F)cc1,/,.,/,/,.
C[C@H]1CN([C@@H](C)CO)C(=O)c2cc(NC(=O)Cc3cn(C)c4ccccc34)ccc2O[C@H]1CN(C)Cc1ccc(C(F)(F)F)cc1,/,.,/,/,.
C[C@@H]1CN([C@H](C)CO)C(=O)Cc2cc(N(C)C)ccc2O[C@@H]1CN(C)C(=O)Nc1cccc2ccccc12,/,.,/,/,.
COCC(=O)Nc1ccc2c(c1)[C@H]1C[C@@H](CC(=O)NCc3cc(F)ccc3F)O[C@@H](CO)[C@H]1O2,/,.,/,/,.
Clc1ccc(Cn2ncc3c(N4CCN(c5ccccc5)CC4)ncnc32)cc1,81.2,.,.,101.7,.
CC(C)c1ccc(/C=N/Nc2ccc(C(=O)O)cc2)cc1,57,/,.,92,.
CC1=NNC(=O)/C1=C\c1cn(-c2ccccc2)nc1-c1ccccc1,90,106,.,106,.
CN1CCc2c(sc(NC(=O)c3ccc([N+](=O)[O-])o3)c2C(N)=O)C1,64.7,.,.,51.9,.
O=C(COc1ccc(/C=C\[N+](=O)[O-])cc1)N1CCOCC1,.,.,.,.,.
Cc1ccc2sc(-c3ccc(NC(=O)/C=C\C(=O)O)cc3)nc2c1,.,?,.,55,.
COc1ccccc1NC(=O)N1CCCCN2[C@@H](CO)[C@H](c3ccc(-c4cccc(F)c4)cc3)[C@@H]2C1,/,75.7,/,/,.
C[C@H](CO)N1C[C@H](C)[C@H](CN(C)S(=O)(=O)c2ccc(C(F)(F)F)cc2)OCc2ccccc2-c2c(n(C)c3ccccc23)C1=O,/,53,/,/,.
COc1ccc(C(=O)C(CN2CCOCC2)c2ccccc2)cc1F (configuration not stated),.,/,/,.,/
Cc1ccccc1N=Cc1ccc[nH]1,.,.,.,.,.
CO[C@H]1CN(C)C(=O)c2cc(NS(=O)(=O)c3ccc(C)cc3)ccc2OC[C@@H](C)N(Cc2nccs2)C[C@@H]1C,/,.,/,/,.
O=C1NCCN1CCNS(=O)(=O)c1ccc(F)cc1,64.9,.,.,53.0,.
OCC1OC(n2ccc3c(NO)ncnc32)C(O)C1O (configuration not stated),.,92,.,82,.
Cc1ccc(S(=O)(=O)NCc2ccc(C(=O)N3CCN(c4ccc([N+](=O)[O-])cc4)CC3)cc2)cc1,.,.,.,50.3,.
CCCCNc1c(-c2ccc(OC)c(SC3CCCCC3)c2)nc2ccc(C)cn12,.,52!,.,59!,.
O=C1C(=O)N(CCN2CCOCC2)C(c2ccccn2)/C1=C(/O)c1ccc(F)cc1 (configuration not stated),.,/,.,.,/
O=C(CC1CS(=O)(=O)CC1CC(=O)Nc1ccc2c(c1)OCCO2)Nc1ccc2c(c1)OCCO2 (configuration not stated),.,?,.,91.3,.
COc1ccc(CNC(=O)c2cccc3c(-c4ccc(F)c(F)c4)coc23)cc1OC,.,/,/,64,/
CC(C)(C)c1cc(C(=O)NN)n(Cc2ccc(F)cc2)n1,.,.,.,.,.
SMILES,TROY NFkB inh,LGR2 inh,CaV13 ICDI inh,TWEAK-Fn14 inh,Xi reactivation
COc1ccccc1-c1cnc2c(c1)C(=O)N([C@H](C)CO)C[C@@H](C)[C@H](CN(C)C(=O)c1ccncc1)O2,/,.,/,/,.
COc1cccc(CC(=O)OCC(=O)NCCc2ccc(F)cc2)c1,.,.,.,54,.
O=C(NC1CCCCC1)c1noc2c1CCCCC2,.,.,.,54.7,/
Cc1cc(C(N)=O)c2ccccc2n1,.,/,.,.,/
CCOc1ccccc1CNc1ncnc2ccc(-c3c(C)noc3C)cc12,62,.,.,82,.
Cc1noc(C)c1S(=O)(=O)Nc1ccc2c(c1)C(=O)N([C@H](C)CO)C[C@H](C)[C@@H](CN(C)S(=O)(=O)c1c(C)noc1C)O2,/,/,/,/,.
COc1ccc(-n2ncc3c(N(C)C4CCCCC4)ncnc32)cc1,91,94,.,104,.
CCn1nnnc1SCC(=O)Nc1nc2ccccc2s1,.,.,.,.,.
CCN1CCN(Cc2ccc(NC(=O)c3cc(NC(=O)C(=O)c4c[nH]c5ccccc45)cc(OC)c3)cc2C(F)(F)F)CC1,.,.,.,75.5!,.
C[C@@H]1CN([C@H](C)CO)C(=O)c2cc(-c3ccc(C(=O)N(C)C)cc3)cnc2O[C@H]1CN(C)C(=O)CN(C)C,/,.,/,/,.
CC(C)NC(=O)N[C@@H]1CC[C@H](CCNS(=O)(=O)Cc2ccccc2)O[C@@H]1CO,/,.,/,/,.
COc1cc(/C=C/C(=O)c2ccc3c(c2)OCCO3)cc(Br)c1OCC(=O)N(C)C,.,60,.,83,?
C[C@H]1CN([C@@H](C)CO)C(=O)c2cc(NC(=O)Cc3ccccc3)ccc2O[C@@H]1CN(C)S(=O)(=O)c1ccc(Cl)cc1,/,.,/,/,.
CCOC(=O)Cc1csc(N/N=C/c2cccc([N+](=O)[O-])c2)n1,.,.,.,.,.
Cc1cc(C)nc(SCc2cn3ccccc3n2)n1,.,.,.,.,.
CCCNC(=O)Nc1ccc2c(c1)C(=O)N(C)C[C@@H](OC)[C@@H](C)CN(C(=O)C1CCC1)[C@@H](C)CO2,/,.,/,/,.
O=S(=O)(c1cccc(NC(=S)N2CCN(c3cccc(Cl)c3)CC2)c1)C(F)F,.,.,.,83.0,.
COc1ccc(Nc2ncnc3c2c(C)c(C)n3CCCN(C)C)cc1,55,.,.,59,.
CCN(CC)CCCNC1=C(Cl)C(=O)c2ccccc2C1=O,.,77.2,.,.,?
CCOC(=O)c1sc(NC(=O)c2cccnc2)c(C#N)c1C,.,.,.,.,/
NNC(=O)COc1ccc(-c2nccc(-c3ccc(F)cc3)n2)cc1,.,.,.,54.9,.
C/C=C/c1ccc([C@H]2[C@@H](CO)N(C(C)=O)[C@H]2CN(C)C(=O)c2ccccn2)cc1,/,.,/,/,.
CC(=O)N1c2ccc(S(=O)(=O)NCC3CCC(C(=O)Nc4cc(C)ccn4)CC3)cc2CC1C (configuration not stated),.,.,.,56,.
COc1ccc(/C=C2\CCc3ccccc3C2=O)cc1OC,.,.,.,.,/
Cc1cc(C)nc(OC(C(=O)O)C(OCCc2ccccc2)(c2ccc(F)cc2)c2ccc(F)cc2)n1 (configuration not stated),.,.,.,.,.
